Reference: publication PMC3744103 (Molecular cancer therapeutics, 2013)
Where “and” joins values, the source holds several entries; their conditions need not be identical. Equal values may be shown once.

How the values were obtained:
UMUC3 cells [1] = test: Cell viability, ATPase activity assay; assay type: cell-based, human
Procedure, shortened: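 Cells exposed for 48 h to varying concentrations of test compound, with 0.1% DMSO as vehicle control. Viability read by an ATPase-based assay in three independent experiments. UMUC3 kept in DMEM with 10% FBS at 37 °C and 5% CO2. IC50 given with n=3.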

RT4 cells = test: Cell viability, ATPase activity assay; assay type: cell-based, human; conditions: read-out: IC50, cell viability; RT4, ISO 5–60 μM, 48 h, n=3
Cl41 cells = test: Cell viability, ATPase activity assay; assay type: cell-based, mouse; conditions: normal Cl41 cells, ISO 5–60 μM, 48 h
UMUC3 cells [2] = test: Cell morphology observation; assay type: cell-based, human; conditions: UMUC3, 20 μM ISO, 24 hours
UMUC3 cells [3] = test: Cell cycle and apoptosis analysis by flow cytometry; assay type: cell-based, human; conditions: UMUC3, 5 μM ISO; for cells in G0/G1 (growth arrest): control 47.58%
UMUC3 cells [4] = test: Anchorage-independent growth assay; assay type: cell-based, human; conditions: UMUC3 in soft agar, concentration-dependent, as low as 5 μM, P<0.01
Procedure, shortened: (§1)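 UMUC3 cells (DMEM, 10% FBS; stable GFP or GFP-Cyclin D1 transfectants made by co-transfection with pSuper vector) were seeded at 1×10^4 per well in 0.33% soft agar in 10% FBS BME, with or without test compound, over a 0.5% agar bottom layer. Vehicle was 0.1% DMSO. Cultures were kept at 37°C, 5% CO2 for 21 days. Colonies over 32 cells were counted by microscope as colonies per 10,000 seeded cells (mean±SD, 3 experiments).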

[5] = ISO pharmacokinetics in mouse serum, LC/MS/MS; assay type: in vivo, mice; conditions: for Caverage ± SD, serum ISO concentration: mouse serum, 150 mg/kg gastric gavage, n=3
Procedure, shortened: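 Male […] mice (20–25 g, 30 total) received 150 mg/kg by gastric gavage; three were killed per time point from 0.033 to 4 h. Serum (centrifuged 4000 rpm, 30 min; stored −20 °C) extracted with methanol, filtered 0.45 μm and run on LC/MS/MS: negative ESI, MRM, m/z 257.0/241.1, naringenin 271.1/151.1. Parameters derived by non-compartmental analysis.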

[6] = test system: Cyclin D1 protein expression in UMUC3 cells; test: Western blotting of Cyclin D1 and cell cycle regulators; assay type: cell-based, human
[7] = test system: Cyclin D1 protein expression in RT112 cells; test: Western blotting of Cyclin D1; assay type: cell-based, human
[8] = test system: Cyclin D1 protein expression in RT4 cells; test: Western blotting of Cyclin D1; assay type: cell-based, human; conditions: low grade RT4 cell line, 24h
[9] = test system: Cyclin D1 protein expression in Cl41 cells; test: Western blotting of Cyclin D1; assay type: cell-based, mouse; conditions: normal Cl41 cell line, 24h
[10] = test system: cyclin d1 mRNA in UMUC3 cells; test: Semiquantitative RT-PCR; assay type: cell-based, human; conditions: UMUC3, concentration- and time-dependent (24 h; 5 μM time course)
Procedure, shortened: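 UMUC3 cells treated with test compound at the indicated concentrations for 24 h, or at 5 μM for the indicated times. Total RNA isolated with TRIzol and reverse transcribed. Cyclin D1 mRNA measured by semiquantitative RT-PCR against GAPDH, with products run on 2% agarose and stained with ethidium bromide.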

[11] = test system: Cyclin D1 promoter transcriptional activity in UMUC3 cells; test: Cyclin D1 promoter-driven luciferase reporter assay; assay type: cell-based, human; conditions: ISO 5μM
Procedure, shortened: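 UMUC3 cells stably carrying a Cyclin D1 promoter-luciferase reporter were seeded at 1×10^4 per well and treated with 5 μM test compound at 80–90% confluence for the indicated times. Luciferase activity read on a microplate luminometer.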

[12] = test system: SP1-dependent transcriptional activity in UMUC3 cells; test: SP1 luciferase reporter assay; assay type: cell-based, human; conditions: UMUC3 stable reporter, ISO 5μM, P<0.01
Procedure, shortened: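 A reporter with three consensus SP1 sites was stably co-transfected with pRL-TK and pSuper into UMUC3 cells. Cells were seeded at 1×10^4 per well and, at 80–90% confluence, exposed to 5 μM test compound for various times. Lysis buffer was Tris-phosphate pH 7.8 with EDTA, Triton X-100 and glycerol. Dual-luciferase read-out gave relative SP1 activity (means±SE, three independent experiments).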

[13] = test system: SP1 protein expression in UMUC3 cells; test: Western blotting of cytoplasmic and nuclear extracts for transcription factors; assay type: cell-based, human; conditions: UMUC3, 5 μM ISO, 12 h
Procedure, shortened: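 UMUC3 cells in 10-cm dishes were treated with 0.1% DMSO or 5 μM test compound for 12 h. Cytoplasmic and nuclear fractions were prepared with a nuclear/cytosol fractionation kit and stored at −80°C. Immunoblots used an AP-conjugated secondary with ECF detection and GAPDH as loading control. Nuclear SP1 was quantified by scanning relative to C-Jun (n=3).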

[14] = test system: SP1 binding to Cyclin D1 promoter in UMUC3 cells; test: ChIP assay; assay type: cell-based, human; conditions: UMUC3, ISO 5 μM, 12 hours
Procedure, shortened: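 Chromatin immunoprecipitation (EZ-ChIP kit) on UMUC3 cells left untreated or given 5 μM test compound for 12 h. Precipitated DNA amplified by PCR with primers covering the SP1-binding region −92 to +27 of the human Cyclin D1 promoter.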

UMUC3(GFP) cells = test: Cell cycle analysis by flow cytometry in stable transfectant; assay type: cell-based, human; conditions: ISO 24 h, control 62.74%
[15] = test system: UMUC3(GFP-Cyclin D1) cells; test: as above; assay type: cell-based, human; conditions: ISO 24 h, control 51.01%
[16] = test system: UMUC3 (GFP) and UMUC3 (GFP-Cyclin D1) cells; test: Anchorage-independent growth in soft agar, stable transfectants; assay type: cell-based, human; conditions: UMUC3 (GFP) vs UMUC3 (GFP-Cyclin D1) in soft agar
Procedure, shortened: as §1

[17] = test system: endogenous Cyclin D1 and exogenous GFP-Cyclin D1 in UMUC3 transfectants; test: Western blotting in stable transfectants; assay type: cell-based, human; conditions: ISO 24 h
Procedure, shortened: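 UMUC3 cells stably transfected with GFP or GFP-Cyclin D1 constructs were treated with test compound for 24 h. Cells were lysed in 10 mM Tris-HCl (pH 7.4), 1% SDS, 1 mM Na3VO4, and protein was quantified by DC assay. Blots were probed with primary antibodies and an AP-conjugated secondary, with ECF detection.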

[18] = test system: human bladder cancer cells; conditions: cited from earlier work
[19] = test system: bovine aortic smooth muscle cells (BASMCs); conditions: cited from earlier work
cardiac hypertrophy = conditions: by anti-oxidative activity; cited from earlier work
[20] = mice, 150 mg/kg oral, non-compartmental model

## COc1cc(/C=C/c2cc(O)cc(O)c2)ccc1O [ISO, Isorhapontigenin]
UMUC3 cells [1]; UMUC3, 5 μM ISO
  cell proliferation: inhibition of cell proliferation
UMUC3 cells [1]; read-out: IC50, cell viability, UMUC3, ISO 5–60 μM, 48 h, n=3
  IC50: 22.4 ± 3.3 µM
RT4 cells
  IC50: 38.6 ± 2.9 µM
Cl41 cells
  cell viability: no obvious reduction of cell viability
UMUC3 cells [2]
  morphologic changes: shrinkage, rounding, detachment and membrane blebbing
UMUC3 cells [3]
  apoptotic cells: did not induce any increases of apoptotic cells
UMUC3 cells [3]; 12h
  cells in G0/G1 (growth arrest): 57.98%
UMUC3 cells [3]; 24h
  cells in G0/G1 (growth arrest): 62.62%
UMUC3 cells [4]
  anchorage-independent growth: markedly inhibited anchorage-independent growth
[5]; [20]
  AUC(0-t): 6090 ± 2810 ng·h/mL
  AUC(0-∞): 6100 ± 2800 ng·h/mL
  CLz/F, apparent clearance: 462 ± 172 mL/min/kg
  MRT(0-t), mean residence time: 0.70 ± 0.20 h
[5]; mice, 150 mg/kg oral, non-compartmental model, 150 mg/kg
  t1/2z, terminal half-life: 1.7 h and 1.72 ± 0.27 h
[5]; 0.033 h
  Caverage ± SD, serum ISO concentration: 6800 ± 2100 ng/mL
[5]; 0.083 h
  Caverage ± SD, serum ISO concentration: 10740 ± 3520 ng/mL
[5]; 0.170 h
  Caverage ± SD, serum ISO concentration: 12350 ± 4790 ng/mL
[5]; 0.250 h
  Caverage ± SD, serum ISO concentration: 9230 ± 4840 ng/mL
[5]; 0.500 h
  Caverage ± SD, serum ISO concentration: 6220 ± 3600 ng/mL
[5]; 0.750 h
  Caverage ± SD, serum ISO concentration: 830 ± 800 ng/mL
[5]; 1.000 h
  Caverage ± SD, serum ISO concentration: 290 ± 240 ng/mL
[5]; 1.500 h
  Caverage ± SD, serum ISO concentration: 280 ± 140 ng/mL
[5]; 2.000 h
  Caverage ± SD, serum ISO concentration: 170 ± 120 ng/mL
[5]; 4.000 h
  Caverage ± SD, serum ISO concentration: 30 ± 10 ng/mL
[6]; UMUC3, 5 μM ISO
  earliest time of significant reduction of Cyclin D1 expression: 6 h
[6]; UMUC3, 5 μM ISO, 24 h
  Cyclin B1 expression: slightly reduced
[6]; UMUC3, different concentrations of ISO, 24 hours
  expression of Cyclin A, Cyclin E, Cyclin B1, CDK4, CDK6, P53, P27, P21: did not show observable inhibition
[6]; UMUC3, different concentrations of ISO, 24 hours, vs DMSO
  Cyclin D1 protein expression: concentration-dependent reduction of Cyclin D1 protein expression
[7]; RT112, 5 μM ISO
  earliest time of significant reduction of Cyclin D1 expression: 6 h
[7]; high grade RT112 cell line, 24h
  Cyclin D1 expression: markedly inhibition of Cyclin D1 expression
[8]
  Cyclin D1 expression: slight inhibition
[9]
  Cyclin D1 expression: marginal induction of Cyclin D1
[10]
  cyclin d1 mRNA: marked reduction of cyclin d1 mRNA
[11]; UMUC3/SP1mut-Cyclin D1-Luc transfectant
  Cyclin D1 transcription, SP1 mutant reporter: did not shown a significant inhibition of Cyclin D1 transcription
[11]; UMUC3/WT Cyclin D1-Luc transfectant
  Cyclin D1 transcription, WT reporter: inhibited Cyclin D1 transcription
[11]; UMUC3 stable reporter, time-dependent, P<0.01
  Cyclin D1 promoter transcriptional activity: marked inhibition of Cyclin D1 promoter transcriptional activity
[12]
  SP1-dependent transcriptional activity: dramatically inhibition of SP1-dependent transcriptional activity
[13]
  SP1 protein expression: only downregulated SP1 protein expression
  expression, activation or nuclear translocation of C-FOS, P-C-JUN(ser 73), P-C-JUN(ser63), C-JUN, HSF-1, P-ATFII, P-NF-κB p65, NF-κB p65: did not show any observable inhibition
[14]
  SP1 binding to Cyclin D1 promoter region −92~+27: this binding was impaired
UMUC3(GFP) cells
  cells in G0/G1 (growth arrest): 74.60%
[15]
  cells in G0/G1 (growth arrest): 54.61%
[16]
  inhibition of anchorage-independent growth: reversed by ectopic expression of GFP-Cyclin D1
[17]
  endogenous Cyclin D1 vs exogenous GFP-Cyclin D1 protein expression: only downregulated endogenous Cyclin D1 protein expression
[18]; UMUC3 and other invasive BC cells, 20μM
  apoptosis: induced apoptosis
[18]; human bladder cancer cell lines, concentration lower than 20 μM
  cytotoxic effect: do not show cytotoxic effect
[18]; human bladder cancer cells, 20~60 μM
  anchorage-independent growth: significant inhibitory effect on anchorage-independent growth
[19]
  oxLDL-induced proliferation and mitogenesis: inhibitory effect
Cardiac hypertrophy
  cardiac hypertrophy: inhibits cardiac hypertrophy
